Experimental data reported in ChEMBL document CHEMBL5058577, “EUbOPEN Chemogenomics Library 2 (Multiplex)” (2022).

Test system: U2OS
Experiment: Multiplex assay against U2OS
Assay type: toxicity, cell-based
Conditions: human
Method in brief: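 Phenotypes for tubulin, mitochondrial mass and membrane permeability are expressed as per cents of healthy-nucleus cells. Cells were stained live at seeding with Hoechst33342, BioTracker Green Microtubule Cytoskeleton Dye, MitoTracker Red and Annexin V Alexa Fluor 680, then imaged after compound addition on a CQ1 microscope at 37°C and 5% CO2. Machine-learning gating in CellPathfinder separated Hoechst high-intensity objects from normal cells, divided normal cells by nuclear state (healthy, pyknosed, fragmented) and divided pyknosed cells into mitotic or apoptotic.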

[1] = 12 h, 1 µM, compound concentration 1 uM, replicate 1
[2] = 12 h, 1 µM, compound concentration 1 uM, replicate 2
[3] = 12 h, 10 µM, compound concentration 10 uM, replicate 1
[4] = 12 h, 10 µM, compound concentration 10 uM, replicate 2
[5] = 24 h, 1 µM, compound concentration 1 uM, replicate 1
[6] = 24 h, 1 µM, compound concentration 1 uM, replicate 2
[7] = 24 h, 10 µM, compound concentration 10 uM, replicate 1
[8] = 24 h, 10 µM, compound concentration 10 uM, replicate 2
[9] = 48 h, 1 µM, compound concentration 1 uM, replicate 1
[10] = 48 h, 1 µM, compound concentration 1 uM, replicate 2
[11] = 48 h, 10 µM, compound concentration 10 uM, replicate 1
[12] = 48 h, 10 µM, compound concentration 10 uM, replicate 2

C[C@H](NC(=O)c1c(C(F)F)nn(C)c1Oc1cccc(C(F)(F)F)c1)c1ccc(C(=O)O)cc1 [PALUPIPRANT]
Population Apoptotic (%) [1]: 60% | Population Fragmented Nuclei (%) [1]: 27% | Population Healthy Nuclei (%) [1]: 63% | Population Hoechst High Intensity Objects (%) [1]: 3% | Population Membrane Permeable-Phenotype (%) [1]: 4% | Population Mitochondria Different-Phenotype (%) [1]: 1% | Population Mitotic Cells (%) [1]: 39% | Population Normal (%) [1]: 96% | Population Pyknosed Nuclei (%) [1]: 8% | Population Tubulin-Different-Phenotype (%) [1]: 1% | Total Cell Count [1]: 266 | Population Apoptotic (%) [2]: 91% | Population Fragmented Nuclei (%) [2]: 12% | Population Healthy Nuclei (%) [2]: 78% | Population Hoechst High Intensity Objects (%) [2]: 0% | Population Mitochondria Different-Phenotype (%) [2]: 0% | Population Mitotic Cells (%) [2]: 8% | Population Normal (%) [2]: 99% | Population Pyknosed Nuclei (%) [2]: 9% | Population Tubulin-Different-Phenotype (%) [2]: 2% | Total Cell Count [2]: 132 | Population Apoptotic (%) [3]: 83% | Population Fragmented Nuclei (%) [3]: 28% | Population Healthy Nuclei (%) [3]: 62% | Population Hoechst High Intensity Objects (%) [3]: 3% | Population Membrane Permeable-Phenotype (%) [3]: 7% | Population Mitochondria Different-Phenotype (%) [3]: 4% | Population Mitotic Cells (%) [3]: 16% | Population Normal (%) [3]: 96% | Population Pyknosed Nuclei (%) [3]: 8% | Population Tubulin-Different-Phenotype (%) [3]: 5% | Total Cell Count [3]: 293 | Population Apoptotic (%) [4]: 100% | Population Fragmented Nuclei (%) [4]: 13% | Population Healthy Nuclei (%) [4]: 77% | Population Membrane Permeable-Phenotype (%) [4]: 5% | Population Mitochondria Different-Phenotype (%) [4]: 2% | Population Mitotic Cells (%) [4]: 0% | Population Tubulin-Different-Phenotype (%) [4]: 2% | Total Cell Count [4]: 117 | Population Apoptotic (%) [5]: 87% | Population Fragmented Nuclei (%) [5]: 20% | Population Healthy Nuclei (%) [5]: 72% | Population Hoechst High Intensity Objects (%) [5]: 2% | Population Membrane Permeable-Phenotype (%) [5]: 4% | Population Mitochondria Different-Phenotype (%) [5]: 1% | Population Mitotic Cells (%) [5]: 12% | Population Normal (%) [5]: 97% | Population Pyknosed Nuclei (%) [5]: 7% | Population Tubulin-Different-Phenotype (%) [5]: 3% | Total Cell Count [5]: 316 | Population Apoptotic (%) [6]: 94% | Population Fragmented Nuclei (%) [6]: 14% | Population Healthy Nuclei (%) [6]: 73% | Population Hoechst High Intensity Objects (%) [6]: 1% | Population Membrane Permeable-Phenotype (%) [6]: 5% | Population Mitochondria Different-Phenotype (%) [6]: 0% | Population Mitotic Cells (%) [6]: 5% | Population Normal (%) [6]: 98% | Population Pyknosed Nuclei (%) [6]: 11% | Population Tubulin-Different-Phenotype (%) [6]: 5% | Total Cell Count [6]: 147 | Population Apoptotic (%) [7]: 91% | Population Fragmented Nuclei (%) [7]: 18% | Population Healthy Nuclei (%) [7]: 74% | Population Hoechst High Intensity Objects (%) [7]: 2% | Population Membrane Permeable-Phenotype (%) [7]: 5% | Population Mitochondria Different-Phenotype (%) [7]: 3% | Population Mitotic Cells (%) [7]: 8% | Population Normal (%) [7]: 97% | Population Pyknosed Nuclei (%) [7]: 7% | Population Tubulin-Different-Phenotype (%) [7]: 1% | Total Cell Count [7]: 339 | Population Fragmented Nuclei (%) [8]: 13% | Population Healthy Nuclei (%) [8]: 77% | Population Mitochondria Different-Phenotype (%) [8]: 1% | Population Pyknosed Nuclei (%) [8]: 8% | Population Tubulin-Different-Phenotype (%) [8]: 0% | Total Cell Count [8]: 139 | Population Apoptotic (%) [9]: 82% | Population Fragmented Nuclei (%) [9]: 15% | Population Healthy Nuclei (%) [9]: 73% | Population Hoechst High Intensity Objects (%) [9]: 2% | Population Membrane Permeable-Phenotype (%) [9]: 3% | Population Mitochondria Different-Phenotype (%) [9]: 1% | Population Mitotic Cells (%) [9]: 17% | Population Normal (%) [9]: 97% | Population Pyknosed Nuclei (%) [9]: 11% | Population Tubulin-Different-Phenotype (%) [9]: 1% | Total Cell Count [9]: 426 | Population Apoptotic (%) [10]: 92% | Population Healthy Nuclei (%) [10]: 70% | Population Hoechst High Intensity Objects (%) [10]: 0% | Population Mitochondria Different-Phenotype (%) [10]: 0% | Population Mitotic Cells (%) [10]: 7% | Population Normal (%) [10]: 99% | Population Pyknosed Nuclei (%) [10]: 13% | Population Tubulin-Different-Phenotype (%) [10]: 2% | Total Cell Count [10]: 207 | Population Apoptotic (%) [11]: 91% | Population Fragmented Nuclei (%) [11]: 18% | Population Healthy Nuclei (%) [11]: 73% | Population Hoechst High Intensity Objects (%) [11]: 2% | Population Membrane Permeable-Phenotype (%) [11]: 5% | Population Mitochondria Different-Phenotype (%) [11]: 3% | Population Mitotic Cells (%) [11]: 8% | Population Normal (%) [11]: 97% | Population Pyknosed Nuclei (%) [11]: 7% | Population Tubulin-Different-Phenotype (%) [11]: 3% | Total Cell Count [11]: 463 | Population Apoptotic (%) [12]: 85% | Population Fragmented Nuclei (%) [12]: 14% | Population Healthy Nuclei (%) [12]: 79% | Population Hoechst High Intensity Objects (%) [12]: 1% | Population Membrane Permeable-Phenotype (%) [12]: 1% | Population Mitochondria Different-Phenotype (%) [12]: 1% | Population Mitotic Cells (%) [12]: 14% | Population Normal (%) [12]: 98% | Population Pyknosed Nuclei (%) [12]: 6% | Population Tubulin-Different-Phenotype (%) [12]: 0% | Total Cell Count [12]: 223
